Assay results published in ChEMBL document CHEMBL1124291, “New actinomycin D analogues as superior chemotherapeutic agents against primary and advanced colon tumors and colon xenografts in nude mice” (J Med Chem, 1988).
Starred links: 1 amine or outer side, 2 acyl side, 3 side chain; linkers in the order of their positions; H or OH if unused. Positions of bridges follow the written chain, without caps; N, C: chain ends. Non-standard residues stand in square brackets, D forms with d. Residues, ends and D or L forms follow the SMILES beside them. Chains are numbered I, II in the order given. Actinocin(9to1) = Cc1c2oc3c(C)ccc(C(=O)[*:1])c3nc-2c(C(=O)[*:2])c(N)c1=O; NMeV = CN[C@H](C(=O)O)C(C)C; Sar = CNCC(=O)O

Tests used:
[1] = tested on: B16; assay: In vivo antitumor activity against B16 melanoma cells at dose 300 ug/Kg /inj measured as Mean survival time (MST); format: functional, Mus musculus
How it was run: (§1)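 BDF1 mice in groups of nine were implanted ip on day 0 with 0.2 mL of 1:5 (w/v) B16 melanoma brei; drugs were given ip. Survival is reported as median survival time in days with range, and as %ILS, with survivors counted on day 65 out of total injected.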

[2] = tested on: B16; assay: In vivo antitumor activity against B16 melanoma cells at a optimal dose 300 ug/Kg /inj measured as %ILS (%increase life span); format: functional; conditions: Mus musculus; how it was run: as §1
[3] = tested on: MC-38; assay: Activity against advanced carcinoma C38 Tumor in CDF1 Mice at dose 0.15 mg/kg measured as % inhibition of tumor; format: functional; conditions: Mus musculus
[4] = tested on: P388; assay: 50% inhibition of incorporation of precursor [3H]thymidine into DNA P388 cell lines; format: functional, cell-based; conditions: Mus musculus, P388, 2 h
[5] = tested on: MC-38; assay: Number of toxic deaths/number of mice in a group of non tumored mice treated in parallel with the tumor-bearing mice and observed for 100 days at a dose 0.60 mg/Kg; value given as 4/9; format: toxicity; conditions: mouse, in vivo, 0.6 mg/kg, 2400 h
How it was run: (§2)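 Non-tumored CDF1 mice were treated in parallel with colon 38 tumor-bearing mice: iv injections on days 1, 5 and 9, groups of nine. Deaths were counted over 100 days of observation and reported as toxic deaths / mice in group.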

[6] = tested on: P388; assay: Antitumor activity in P388/S(AMD sensitive) in male BDF1 mice measured as optimal dose at dose 0.075-2.5 mg/kg/injection, ip
[7] = tested on: MC-38; assay: Number of toxic deaths/number of mice in a group of non tumored mice treated in parallel with the tumor-bearing mice and observed for 100 days at a dose 0.45 mg/Kg; value given as 1/9; format: toxicity; conditions: mouse, in vivo, 2400 h; how it was run: as §2
[8] = tested on: MC-38; assay: Activity against advanced carcinoma C38 Tumor in CDF1 Mice at dose 0.075 mg/kg measured as % inhibition of tumor; format: functional; conditions: Mus musculus
[9] = tested on: MC-38; assay: Activity against advanced carcinoma C38 Tumor in CDF1 Mice at dose 0.60 mg/kg measured as % inhibition of tumor; format: functional; conditions: Mus musculus
[10] = tested on: MC-38; assay: Mean survival time of treated /untreategroup x100. (number of over 100-day survivors/ number of total mice in the group) at a dose 0.30 mg/kg; format: functional, Mus musculus; conditions: dose 0.3 mg/kg
How it was run: (§3)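 CDF1 mice were implanted sc on day 0 with colon 38 adenocarcinoma fragments (70 mg) and given iv drug on days 1, 5 and 9. %T/C = median survival of treated / untreated × 100. Number of mice surviving over 100 days / group total is given in parentheses.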

[11] = species on record: Rattus norvegicus; assay: Stimulation of NADPH oxidation in the presence of rat liver microsomes; format: functional
How it was run: (§4)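 Drug-stimulated superoxide generation with rat liver microsomal enzymes and NADPH as cofactor. NADPH oxidation was read at 340 nm. Adrenochrome formed from epinephrine was read at 480 nm, with or without superoxide dismutase. % stimulation = [(drug-stimulated rate − basal rate)/basal rate] × 100. Values are mean ± standard error of triplicate analyses.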

[12] = species on record: Rattus norvegicus; assay: The formation of adrenochrome from epinephrine in the presence of SOD(super oxide dismutase); + denotes ' Inhibited'; format: functional; how it was run: as §4
[13] = tested on: B16; assay: In vivo Antitumor activity against B16 melanoma cells at a optimal dose measured as %ILS (%increase life span); format: functional, Mus musculus; how it was run: as §1
[14] = tested on: B16; assay: In vivo Antitumor activity against B16 melanoma cells at dose 250 ug/Kg /inj measured as Mean survival time (MST); format: functional, Mus musculus; how it was run: as §1
[15] = tested on: MC-38; assay: Number of toxic deaths/number of mice in a group of non tumored mice treated in parallel with the tumor-bearing mice and observed for 100 days at a dose 0.30 mg/Kg; value given as 0/9; format: functional, Mus musculus; how it was run: as §2
[16] = species on record: Rattus norvegicus; assay: Percent of the unconverted metabolite from incubation mixture containing rat microsomes; format: functional
How it was run: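 Tritiated analogues were incubated with two systems. (T) sonicated P388 cell homogenates, 37 °C for 16 h. (M) liver microsomes from phenobarbital-induced rats, 6 h with an NADPH-generating system (glucose-6-phosphate dehydrogenase plus glucose 6-phosphate). Metabolites and water-soluble conjugates were isolated, separated by HPLC and expressed as percentages.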

[17] = tested on: HT-29; assay: 50% inhibition of incorporationf precursor [3H]thymidine into DNA HT-29 cell lines; format: functional, cell-based; conditions: Homo sapiens, HT-29, 2 h
How it was run: (§5)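 HT-29 colon carcinoma monolayers, 10^4 cells per well, five wells per concentration. Drug exposure lasted 2 h, with [³H]thymidine and [2-¹⁴C]uridine (0.5 μCi each) added for the last hour. Cells were washed, trypsinized, counted and precipitated onto glass-fiber filters with 10% TCA. Acid-precipitable radioactivity was measured. IC50 is the concentration inhibiting 50% of incorporation; data are averages of replicate experiments.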

[18] = tested on: MC-38; assay: Mean survival time of treated /untreated group x100. (number of over 100-day survivors/ number of total mice in the group) at a dose 0.60 mg/kg; format: functional, Mus musculus; conditions: dose 0.6 mg/kg; how it was run: as §3
[19] = species on record: Rattus norvegicus; assay: The formation of adrenochrome from epinephrine in the absence of SOD(super oxide dismutase); format: functional; how it was run: as §4
[20] = species on record: Rattus norvegicus; assay: DNA-cleaving ability expressed as % of closed circular pBR322 DNA cleaved at 10 uM conc; format: functional
How it was run: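 pBR322 DNA (200 μM nucleotides) in 10 mM Tris·HCl pH 7.8 and 50 mM NaCl, with 4 mM Na₂S₂O₄ and 100 μM FeCl₂. Incubated with drug for 1 h at 20 °C, kept air-saturated. Supercoiled and open-circular forms were separated by agarose gel electrophoresis, stained with ethidium bromide and quantitated by densitometry. % cleaved was calculated from the open- and closed-circular amounts.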

[21] = tested on: MC-38; assay: Mean survival time of treated /untreategroup x100. (number of over 100-day survivors/ number of total mice in the group) at a dose 0.075 mg/kg; format: functional, Mus musculus; how it was run: as §3
[22] = tested on: MC-38; assay: Activity against advanced carcinoma C38 Tumor in CDF1 Mice at dose 0.30 mg/kg measured as % inhibition of tumor; format: functional; conditions: Mus musculus
[23] = tested on: MC-38; assay: Mean survival time of treated /untreategroup x100. (number of over 100-day survivors/ number of total mice in the group) at a dose 0.15 mg/kg; format: functional, Mus musculus; how it was run: as §3
[24] = tested on: MC-38; assay: Activity against advanced carcinoma C38 Tumor in CDF1 Mice at dose 0.45 mg/kg measured as % inhibition of tumor; format: functional; conditions: Mus musculus
[25] = tested on: MC-38; assay: Number of toxic deaths/number of mice in a group of non tumored mice treated in parallel with the tumor-bearing mice and observed for 100 days at a dose 0.15 mg/Kg; value given as 1/9; format: toxicity; conditions: mouse, in vivo, 2400 h; how it was run: as §2
[26] = tested on: P388 (Mus musculus); assay: Percent of the unconverted metabolite from incubation mixture containing tumor cell homogenate(T)
[27] = tested on: P388; assay: 50% inhibition of incorporation precursor [14C]uridine into RNA P388 cell lines; format: functional, cell-based; conditions: Mus musculus
[28] = tested on: MC-38; assay: Mean survival time of treated /untreategroup x100. (number of over 100-day survivors/ number of total mice in the group) at a dose 0.45 mg/kg; format: functional, Mus musculus; how it was run: as §3
[29] = tested on: HT-29; assay: 50% inhibition of incorporationf precursor [3H]thymidine into RNA HT-29 cell lines; format: functional, cell-based; conditions: Homo sapiens, HT-29, 2 h; in the assay text read “[14C]uridine” for “[3H]thymidine”; how it was run: as §5
[30] = tested on: pBR322 plasmid DNA; assay: DNA-cleaving ability expressed as % of closed circular pBR322 DNA cleaved at 100 uM conc
[31] = tested on: MC-38; assay: Number of toxic deaths/number of mice in a group of non tumored mice treated in parallel with the tumor-bearing mice and observed for 100 days at a dose 0.075 mg/Kg; value given as 0/9; format: functional, Mus musculus; how it was run: as §2
[32] = tested on: P388; assay: Antitumor activity in P388/ADR (adriamycin resistant), in male BDF1 mice measured as optimal dose at dose
[33] = tested on: P388; assay: Antitumor activity against P388/ADR (adriamycin resistant), in male BDF1 mice measured as optimal dose at dose 1.0-5.0 mg/Kg/inj, ip
[34] = tested on: P388; assay: Antitumor activity against P388/S (AMD sensitive) in male BDF1 mice measured as optimal dose at dose 1.0-5.0 mg/Kg/inj, ip

Cc1nc2c(C(=O)N[C@@H]3C(=O)N[C@H](C(C)C)C(=O)N4CCC[C@H]4C(=O)N(C)CC(=O)N(C)[C@@H](C(C)C)C(=O)O[C@@H]3C)c3nc4c(C(=O)N[C@@H]5C(=O)N[C@H](C(C)C)C(=O)N6CCC[C@H]6C(=O)N(C)CC(=O)N(C)[C@@H](C(C)C)C(=O)O[C@@H]5C)c(N)c(=O)c(C)c-4oc3c(C)c2o1
MST [1]: 65 | ILS at 0.3 mg/kg [2]: 124%

Cc1c2oc3c(C)ccc(C(=O)N[C@@H]4C(=O)N[C@H](C(C)C)C(=O)N5CCC[C@H]5C(=O)N(C)CC(=O)N(C)[C@@H](C(C)C)C(=O)O[C@@H]4C)c3nc-2c(C(=O)N[C@@H]2C(=O)N[C@H](C(C)C)C(=O)N3CCC[C@H]3C(=O)N(C)CC(=O)N(C)[C@@H](C(C)C)C(=O)O[C@@H]2C)c(N)c1=O [DACTINOMYCIN] (I: T[dV]P[Sar][NMeV] / II: T[dV]P[Sar][NMeV]; ester I:1-I:C, II:1-II:C; linker I:N-II:N via Actinocin(9to1))
inhibition in vivo at 0.15 mg/kg [3]: 30% | IC50 [4]: 1100 nM | Toxic deaths [5]: 4 | optimal dose [6]: 0.25 mg/kg | Toxic deaths [7]: 1 | inhibition in vivo at 0.075 mg/kg [8]: 30% | inhibition in vivo at 0.6 mg/kg [9]: 89% | T/C [10]: 134% | NADPH oxidation (nM min-1 (mg of protein)-1) [11]: 10 | Adrenochrome formation [12]: Inhibited | ILS [13]: 48% | MST [14]: 43 | Toxic deaths [15]: 0 | Activity [16]: 100% | IC50 [17]: 900 nM | T/C [18]: 103% | Adrenochrome formation [19]: 2.29 nM min-1 (mg of protein)-1 | Activity [20]: 10% | T/C [21]: 100% | inhibition in vivo at 0.3 mg/kg [22]: 67% | T/C [23]: 107% | inhibition in vivo at 0.45 mg/kg [24]: 83% | Toxic deaths [25]: 1 | Activity [26]: 100% | IC50 [27]: 50 nM | T/C [28]: 170% | IC50 [29]: 100 nM | Activity [30]: 22% | Toxic deaths [31]: 0 | optimal dose [32]: 0.25 mg/kg

CO[C@@]12[C@H](COC(N)=O)C3=C(C(=O)C(C)=C(N)C3=O)N1C[C@@H]1N[C@@H]12 [MITOMYCIN]
optimal dose [33]: 3 mg/kg | optimal dose [34]: 3 mg/kg
